Results reported in ChEMBL document CHEMBL5352427, “Isoquinolone derivatives as lysophosphatidic acid receptor 5 (LPA5) antagonists: Investigation of structure-activity relationships, ADME properties and analgesic effects” (Eur J Med Chem, 2022).
≈ marks a conversion by molar mass, not a printed value. Calls of active or inactive are those of the source.

Assays:
[1] = test system: Rattus norvegicus; assay: Antiallodynic activity in CCI surgery neuropathic pain induced ip dosed Sprague-Dawley rat hyperalgesia model assessed as reduction in mechanical allodynia by measuring reduction in paw threshold measured after 10 days; type: functional, organism-based; settings: dose 3.2-17.8 mg/kg, time 10.0 day
Summary of the method: (§1)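 Male Sprague-Dawley rats (n=6), ketamine/xylazine anesthesia; four chromic gut ligatures ~1 mm apart around the right sciatic nerve. Drugs i.p. in DMSO/emulphor/saline (AS2717638 in propylene glycol vehicle), single or cumulative dosing with paw withdrawal threshold (cut-off 26 g) measured every 30 min.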

[2] = test system: Rattus norvegicus; assay: Antiallodynic activity in CCI surgery neuropathic pain induced Sprague-Dawley rat neuropathic pain model assessed as reversal of hypersensitivity condition at 17.8 mg/kg, ip measured after 10 days; type: functional; settings: time 10 day
Summary of the method: (§2)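 Adult male Sprague-Dawley rats (230–280 g, n=6/group) given CCI under i.p. ketamine 75 mg/kg/xylazine 5 mg/kg: four chromic gut ligatures about 1 mm apart on the right sciatic nerve. Drug given i.p. (1–2 ml/kg) in 20% DMSO/10% emulphor/saline. Mechanical paw withdrawal threshold measured every 30 min (26 g cutoff). Reported as mean ± SEM, two-way ANOVA.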

[3] = Aqueous solubility of compound at pH 7.4; type: physicochemical; settings: aqueous medium
Summary of the method: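 Kinetic solubility: 20 mM DMSO stock diluted into PBS (1 mM KH2PO4, 3 mM Na2HPO4, 155 mM NaCl) to a target of 400 μM; triplicates quantified by LC-MS/MS against matrix-matched standards.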

[4] = target: T1, Lysophosphatidic acid receptor 3 (Homo sapiens) (UniProt Q9UBY5); assay: Antagonist activity at human LPA3 receptor expressed in CHO cells assessed as inhibition of LPA-induced calcium mobilization at 10 uM incubated for 15 mins by FLIPR analysis relative to control; type: functional, cell-based
T1 sequence (whole entry): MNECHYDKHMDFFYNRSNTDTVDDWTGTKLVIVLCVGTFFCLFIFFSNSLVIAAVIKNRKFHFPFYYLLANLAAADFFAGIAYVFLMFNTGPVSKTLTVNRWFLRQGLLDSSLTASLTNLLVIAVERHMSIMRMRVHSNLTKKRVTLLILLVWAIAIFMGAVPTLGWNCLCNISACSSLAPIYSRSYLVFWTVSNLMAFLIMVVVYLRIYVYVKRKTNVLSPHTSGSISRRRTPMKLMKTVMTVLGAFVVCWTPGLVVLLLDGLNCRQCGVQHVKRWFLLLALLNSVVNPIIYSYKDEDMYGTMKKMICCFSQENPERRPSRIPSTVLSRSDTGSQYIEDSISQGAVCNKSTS
Summary of the method: (§3)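 Calcium mobilization in CHO cells overexpressing LPA1, LPA2 or LPA3, run by a contract lab under its own protocols; compounds tested at single 10 μM.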

[5] = target: T2, Lysophosphatidic acid receptor 5 (Homo sapiens, UniProt Q9H1C0); assay: Antagonist activity at human LPA5 receptor expressed in RH7777 cells assessed as inhibition of EC80 concentration of hexadecyl LPA-induced calcium mobilization incubated for 15 mins by FLIPR method; type: functional, cell-based
T2 sequence (Q9H1C0 whole entry): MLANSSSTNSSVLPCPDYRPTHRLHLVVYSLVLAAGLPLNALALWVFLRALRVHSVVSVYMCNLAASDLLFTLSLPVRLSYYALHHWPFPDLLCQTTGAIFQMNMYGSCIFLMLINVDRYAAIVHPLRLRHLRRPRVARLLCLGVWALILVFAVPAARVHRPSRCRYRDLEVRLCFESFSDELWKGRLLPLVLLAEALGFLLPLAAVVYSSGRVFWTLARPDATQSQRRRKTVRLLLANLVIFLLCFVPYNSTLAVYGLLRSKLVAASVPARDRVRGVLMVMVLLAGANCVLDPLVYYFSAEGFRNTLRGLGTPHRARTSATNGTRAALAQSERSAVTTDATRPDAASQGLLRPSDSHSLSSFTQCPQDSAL

[6] = Effect on locomotory activity in CCI surgery-neuropathic pain induced Sprague-Dawley rat model at 17.8 mg/kg, ip measured for 60 mins by infrared motion-sensor analysis; type: toxicity, organism-based; settings: in vivo, 1 h
Summary of the method: (§4)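 Handled ≥3 days; rats pretreated 60 min with vehicle or 17.8 mg/kg i.p., then placed in activity chambers and locomotion recorded for 60 min.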

[7] = target: T2, Lysophosphatidic acid receptor 5; assay: Agonist activity at human LPA5 receptor expressed in RH7777 cells assessed as calcium mobilization incubated for 15 mins by FLIPR method; type: functional, cell-based
Summary of the method: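 RH7777 cells stably expressing hLPA5, plated 20,000/well in 0.2% FBS medium 18–20 h, loaded 45 min at 37 °C with Calcium 5 dye in HBSS/20 mM HEPES/2.5 mM probenecid pH 7.4. […] Duplicates.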

[8] = target: Lysophosphatidic acid receptor 1 (Homo sapiens) (UniProt Q92633); assay: Antagonist activity at human LPA1 receptor expressed in CHO cells assessed as inhibition of LPA-induced calcium mobilization at 10 uM incubated for 15 mins by FLIPR analysis relative to control; type: functional, cell-based; summary of the method: as §3
Lysophosphatidic acid receptor 1 (Homo sapiens), sequence (Q92633 whole entry): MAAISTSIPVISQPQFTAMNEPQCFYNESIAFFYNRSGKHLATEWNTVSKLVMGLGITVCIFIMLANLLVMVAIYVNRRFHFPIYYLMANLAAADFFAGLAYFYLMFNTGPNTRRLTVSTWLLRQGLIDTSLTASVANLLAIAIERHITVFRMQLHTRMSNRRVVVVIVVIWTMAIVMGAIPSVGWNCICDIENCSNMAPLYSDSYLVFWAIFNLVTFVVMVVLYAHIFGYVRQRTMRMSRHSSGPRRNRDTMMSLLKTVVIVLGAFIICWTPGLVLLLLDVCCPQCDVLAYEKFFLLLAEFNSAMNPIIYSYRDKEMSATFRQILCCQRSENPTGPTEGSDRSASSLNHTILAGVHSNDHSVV

[9] = target: T2, Lysophosphatidic acid receptor 5; assay: Antagonist activity at human LPA5 receptor expressed in RH7777 cells assessed as inhibition of EC80 concentration of LPA-induced cAMP accumulation preincubated for 30 mins followed by Eu-cAMP tracer addition and measured after 1 hr by TR-FRET assay relative to hexadecyl LPA; type: functional, cell-based; settings: filed as antagonist
Summary of the method: (§5)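 hLPA5-RH7777 cells, switched to 0.2% FBS medium 20 h prior, lifted with versene, 2,000 cells/well in HBSS/5 mM HEPES/0.1% BSA/0.5 mM IBMX pH 7.4. Compound dilutions with hexadecyl LPA 16:0 EC80 (300 nM) plus forskolin, 30 min room temperature; LANCE Ultra Eu-cAMP tracer/ULight-anti-cAMP 1 h; TR-FRET 665 nm converted to cAMP via standard curve. Three-parameter logistic IC50; ≥3 experiments in duplicate.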

[10] = target: T2, Lysophosphatidic acid receptor 5; assay: Antagonist activity at human LPA5 receptor expressed in RH7777 cells assessed as inhibition of EC80 concentration of LPA-induced cAMP accumulation preincubated for 30 mins followed by Eu-cAMP tracer addition and measured after 1 hr by TR-FRET assay; type: functional, cell-based; summary of the method: as §5
[11] = test system: Rattus norvegicus; assay: Antiallodynic activity against CFA-induced Sprague-Dawley rat inflammatory pain model assessed as reduction in paw withdrawal threshold at 17.8 mg/kg measured after 5 hrs; type: functional, organism-based
Summary of the method: (§6)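 Adult male Sprague-Dawley rats (230–280 g, n=6/group); 0.1 ml CFA injected into right hind paw. Compounds i.p. (1–2 ml/kg) in 20% DMSO/10% emulphor/saline; AS2717638 in 30% propylene glycol vehicle. Mechanical paw withdrawal threshold (cut-off 26 g) measured every 30 min after single dose; two-way ANOVA, mean ± SEM.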

[12] = Substrate activity at P-glycoprotein (unknown origin) in MDCK-MDR1 cells assessed as efflux ratio of apparent permeability across basolateral to apical over apical to basolateral side measured after 90 mins by LC-MS/MS analysis; type: ADME, cell-based, Canis lupus familiaris; settings: dog, mdck-mdr1, 1.5 h
Summary of the method: (§7)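 MDCK-MDR1 cells (passage 5) grown 3 days on Transwell polycarbonate inserts; transport buffer HBSS/10 mM HEPES/0.25% BSA pH 7.4, 30 min preincubation 37 °C with TEER check. 10 μM test article added apical (A-to-B) or basolateral (B-to-A); receiver sampled at 30, 60, 90 min, LC-MS/MS. Papp = (dQ/dt)/(A·Ci); efflux ratio B-to-A/A-to-B. Atenolol, propranolol, digoxin references.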

[13] = target: Lysophosphatidic acid receptor 4 (Homo sapiens) (UniProt Q99677); assay: Antagonist activity at human LPA4 receptor expressed in CHO cells assessed as inhibition of LPA-induced calcium accumulation preincubated for 30 mins followed by Eu-cAMP tracer addition and measured after 1 hr by TR-FRET assay relative to hexadecyl LPA; type: functional, cell-based
Lysophosphatidic acid receptor 4 (Homo sapiens), sequence (Q99677 whole entry): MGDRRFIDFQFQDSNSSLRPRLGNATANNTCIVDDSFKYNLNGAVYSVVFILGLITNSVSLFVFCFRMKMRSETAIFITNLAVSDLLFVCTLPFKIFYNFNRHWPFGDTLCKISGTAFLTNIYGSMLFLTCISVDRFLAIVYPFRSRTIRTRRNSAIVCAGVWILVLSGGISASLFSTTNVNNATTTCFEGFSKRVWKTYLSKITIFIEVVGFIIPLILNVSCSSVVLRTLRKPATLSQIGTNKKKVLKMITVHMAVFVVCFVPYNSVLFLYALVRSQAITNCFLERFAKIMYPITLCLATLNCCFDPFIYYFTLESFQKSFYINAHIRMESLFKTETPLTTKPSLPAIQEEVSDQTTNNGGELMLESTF

[14] = test system: Rattus norvegicus; assay: Antiallodynic activity in CCI surgery-induced Sprague-Dawley rat neuropathic pain model assessed as reduction in paw withdrawal threshold at 17.8 mg/kg, ip measured after 5 hrs; type: functional; parameters: scale not given: the % may be the effect or the level left; summary of the method: as §2
[15] = target: Lysophosphatidic acid receptor 2 (Homo sapiens) (UniProt Q9HBW0); assay: Antagonist activity at human LPA2 receptor expressed in CHO cells assessed as inhibition of LPA-induced calcium mobilization at 10 uM incubated for 15 mins by FLIPR analysis relative to control; type: functional, cell-based; summary of the method: as §3
Lysophosphatidic acid receptor 2 (Homo sapiens), sequence (Q9HBW0 whole entry): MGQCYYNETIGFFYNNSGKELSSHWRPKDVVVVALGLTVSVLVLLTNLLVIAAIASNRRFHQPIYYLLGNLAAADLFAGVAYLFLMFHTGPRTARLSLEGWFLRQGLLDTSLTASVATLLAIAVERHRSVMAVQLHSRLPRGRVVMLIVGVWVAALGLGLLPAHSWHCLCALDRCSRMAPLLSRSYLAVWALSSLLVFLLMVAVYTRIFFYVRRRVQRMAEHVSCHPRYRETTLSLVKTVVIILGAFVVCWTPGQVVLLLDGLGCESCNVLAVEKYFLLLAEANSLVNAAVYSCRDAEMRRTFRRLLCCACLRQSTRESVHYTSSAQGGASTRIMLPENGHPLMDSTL

[16] = Apparent permeability across apical to basolateral side in MDCK-MDR1 cells incubated for 90 mins by LC-MS/MS analysis; type: ADME, cell-based, Canis lupus familiaris; settings: dog, mdck-mdr1, 1.5 h; summary of the method: as §7
[17] = Effect on locomotory activity in opioid-induced hyperalgesia Sprague-Dawley rat model at 17.8 mg/kg, ip measured for 60 mins by infrared motion-sensor analysis; type: toxicity, organism-based; settings: in vivo, 1 h; summary of the method: as §4
[18] = target: T2, Lysophosphatidic acid receptor 5; assay: Antagonist activity at human LPA5 receptor expressed in RH7777 cells assessed as inhibition of EC80 concentration of hexadecyl LPA-induced calcium mobilization incubated for 15 mins by FLIPR method relative to hexadecyl LPA; type: functional, cell-based; settings: filed as antagonist
[19] = Drug concentration in Sprague-Dawley rat brain at 17.8 mg/kg, ip measured after 30 mins by LC-MS/MS analysis; type: ADME, organism-based; settings: read-out: Ct
Summary of the method: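 Male Sprague-Dawley rats (258–277 g) given 17.8 mg/kg i.p. in 5% Cremophor/5% ethanol/saline; at 30 min two rats anesthetized with isoflurane, cardiac blood taken, PBS-perfused; brains homogenized 1:4 (w/v) in 25% isopropanol and quantified by LC-MS/MS.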

[20] = test system: Rattus norvegicus; assay: Antinociceptive activity against in opioid-induced hyperalgesia Sprague-Dawley rat model assessed as reduction in mechanical hyperalgesia induced hypersensitivity at 5.6 to 17.8 mg/kg, ip and measured after 5 hrs; type: functional, organism-based; settings: dose 5.6-17.8 mg/kg
Summary of the method: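 Opioid-induced hyperalgesia: after baselines on D−1 and D0, rats given four s.c. fentanyl injections of 0.06 mg/kg at 15 min intervals (0.24 mg/kg total); paw withdrawal thresholds tested after i.p. drug on days 1–2 post-fentanyl.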

[21] = species on record: Rattus norvegicus; assay: Antiallodynic activity against CFA-induced mechanical allodynia Sprague-Dawley rat model assessed as reduction paw threshold pain measured after 2 hrs; type: functional, organism-based; settings: dose 32.0 mg/kg; summary of the method: as §6
[22] = test system: Rattus norvegicus; assay: Antiallodynic activity against CFA-induced mechanical allodynia Sprague-Dawley rat model assessed as reduction paw threshold pain measured at 32 mg/kg, ip; type: functional, organism-based; settings: time 2.0 hrs, TDE = time-dependent effect; summary of the method: as §6
[23] = species on record: Rattus norvegicus; assay: Antinociceptive activity in CCI surgery-neuropathic pain induced Sprague-Dawley rat model assessed as reduction in paw threshold pain measured after 2 hrs; type: functional, organism-based; settings: dose 32.0 mg/kg; summary of the method: as §1
[24] = species on record: Homo sapiens; assay: Selectivity ratio of IC50 for antagonist activity at human LPA5 receptor expressed in RH7777 cells assessed as inhibition of LPA-induced cAMP accumulation to IC50 for antagonist activity at human LPA5 receptor expressed in RH7777 cells assessed as inhibition of LPA-induced calcium mobilization; type: cell-based
[25] = test system: Rattus norvegicus; assay: Antiallodynic activity against CFA-induced Sprague-Dawley rat inflammatory pain model assessed as reduction in paw withdrawal threshold at 32 mg/kg measured after 2 hrs; type: functional, organism-based; summary of the method: as §6
[26] = test system: Rattus norvegicus; assay: Antinociceptive activity in CCI surgery-neuropathic pain induced Sprague-Dawley rat model assessed as reduction in paw threshold pain measured at 32 mg/kg, ip; type: functional, organism-based; settings: time 2.0 hrs, TDE = time-dependent effect; summary of the method: as §1

Row | IC50 [5] [nM] | inhibition [9] [%] | IC50 [10] [nM] | inhibition [18] [%] | SMILES | solubility kinetic [3] [µM] | inhibition [4] [%] | Activity [7] | inhibition [8] [%] | Activity [11] | Ratio [12] | inhibition [13] [%] | inhibition [15] [%] | Papp [16] | other results
1 | 36 | 102 | 210 | 108 | COc1cc2c(C(=O)N3CCCCC3)cn(-c3noc4ccc(C)cc34)c(=O)c2cc1OC | – | – | – | – | – | – | – | – | – | Activity [21]: Dose-Dependent Effect; Activity [22]: Tde; Activity [23]: Dose-Dependent Effect; Ratio IC50 [24]: 5.8; Activity [25]: Active; Activity [26]: Tde
2 | 69 | 104 | 340 | 107 | COc1cc2c(C(=O)N3CCC(F)CC3)cn(-c3ccc4scc(C)c4c3)c(=O)c2cc1OC | 96.4 (≈ 46.3 µg/mL) | < 50 | inactive | < 50 | Active | 1.4 | < 50 | < 50 | 22.2 10^-6 cm/s | –

Row | SMILES | IC50 [5] [nM] | inhibition [9] [%] | IC50 [10] [nM] | inhibition [18] [%] | solubility kinetic [3] [µM] | inhibition [4] [%] | Activity [7] | inhibition [8] [%] | Activity [11] | Ratio [12] | inhibition [13] [%] | inhibition [15] [%] | Papp [16] | other results
3 | C#CC1CCN(C(=O)c2cn(-c3ccc4scc(C)c4c3)c(=O)c3cc(OC)c(OC)cc23)CC1 | 32 | 100 | 350 | 107 | 19.5 (≈ 9.49 µg/mL) | < 50 | inactive | < 50 | Active | 1.2 | < 50 | < 50 | 31.1 10^-6 cm/s | Activity [1]: Dose-Dependent Effect; Activity [2]: 100%; Activity [6]: Non-Toxic; Activity [14]: 100%; Activity [17]: Non-Toxic; concentration at 0.5 h [19]: 652 ng/mL; Activity [20]: Active
